The record followed here is ChEMBL document CHEMBL1125448, “(Aminoalkoxy)chromones. Selective sigma receptor ligands” (J Med Chem, 1992).

SMILES strings stand for the structures.

For one test, the target named is T1, D(2) dopamine receptor (Rattus norvegicus, UniProt P61169). The test is described as follows: Affinity towards dopamine receptor D2 site was determined by competition studies using [3H]sulpiride in rat striatum. It counts as tissue-based. Put shortly: (§1)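 Competition binding values reported as mean ± SEM of triplicate determinations, with some entries from N = 3, 4, 6 or 7 determinations.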
T1 sequence (P61169 whole entry): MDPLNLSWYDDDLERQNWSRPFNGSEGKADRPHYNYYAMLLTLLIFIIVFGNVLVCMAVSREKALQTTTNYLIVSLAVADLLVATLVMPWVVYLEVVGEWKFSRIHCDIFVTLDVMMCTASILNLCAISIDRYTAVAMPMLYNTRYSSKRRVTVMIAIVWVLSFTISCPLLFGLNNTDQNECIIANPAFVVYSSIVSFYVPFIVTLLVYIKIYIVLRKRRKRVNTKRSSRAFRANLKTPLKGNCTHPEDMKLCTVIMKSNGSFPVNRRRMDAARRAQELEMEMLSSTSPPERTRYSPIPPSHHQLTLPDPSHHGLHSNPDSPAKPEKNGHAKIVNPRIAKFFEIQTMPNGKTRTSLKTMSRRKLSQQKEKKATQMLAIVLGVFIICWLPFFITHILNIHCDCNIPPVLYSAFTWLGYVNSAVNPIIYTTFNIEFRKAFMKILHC
By Ki is commonly meant a measure of affinity in units of concentration, obtained from inhibition or displacement. A lower Ki goes with a stronger hold on the target. Molecule `COc1ccc(-c2cc(=O)c3cc(OCCCCCCN4CCC(O)CC4)ccc3o2)cc1` returned a Ki of 3.7 µM.
The same measure, in the same setting: then `O=c1cc(-c2ccccc2)oc2ccc(OCCCCCCN3CCC(n4c(O)nc5ccccc54)CC3)cc12`, with 0.22 µM; and `O=c1cc(-c2ccccc2Cl)oc2ccc(OCCCCCCN3CCC(O)CC3)cc12`, with 4.1 µM.
`O=c1cc(-c2ccccc2)oc2ccc(OCCCCCCN3CCC(O)(c4ccc(Cl)cc4)CC3)cc12` registered a Ki of 0.99 µM.
In turn, `O=c1cc(-c2ccncc2)oc2ccc(OCCCCCCN3CCC(O)CC3)cc12` gave a Ki of 6.9 µM.
Molecule `O=c1cc(-c2ccccc2)oc2ccc(OCCCCCCN3CCN(CCO)CC3)cc12` showed an inhibition constant (Ki) of 8.3 µM.
Molecule `NCCCCCCOc1ccc2oc(-c3ccccc3)cc(=O)c2c1` yielded a Ki of 8.2 µM.
`O=c1cc(-c2cccs2)oc2ccc(OCCCCCCN3CCC(O)CC3)cc12` returned an inhibition constant (Ki) of 4 µM.
With `O=c1cc(C2CCCCC2)oc2ccc(OCCCCCN3CCC(O)CC3)cc12`, the Ki came out at 12 µM.
Consider `O=c1cc(C2CCCC2)oc2ccc(OCCCCCCN3CCC(O)CC3)cc12`, for which the affinity corresponds to a Ki of 21 µM.
`COc1cccc(-c2cc(=O)c3cc(OCCCCCN4CCC(O)CC4)ccc3o2)c1` returned a Ki of 6.2 µM.
Turning to `O=c1cc(-c2ccccc2)oc2ccc(OCCCCCCN3CCN(c4ccccn4)CC3)cc12`, the Ki is 3 µM.
In the case of `COc1ccc(-c2cc(=O)c3cc(OCCCCCN4CCC(O)CC4)ccc3o2)cc1`, the affinity, expressed as Ki, was 4.2 µM.
Regarding `O=c1cc(-c2ccccc2)oc2ccc(OCCCCCCN3CCOCC3)cc12`, affinity was put at a Ki of 18 µM.
Turning to `CCN(CC)CCCCCCOc1ccc2oc(-c3ccccc3)cc(=O)c2c1`, the Ki was found to be 3.6 µM.
Turning to `O=c1cc(-c2cccc(F)c2)oc2ccc(OCCCCCCN3CCC(O)CC3)cc12`, the affinity corresponds to a Ki of 11 µM.
For `O=c1cc(-c2cccc(Cl)c2)oc2ccc(OCCCCCCN3CCC(O)CC3)cc12`, the affinity, expressed as Ki, was 6.4 µM.
Molecule `O=c1cc(-c2ccccc2)oc2ccc(OCCCCCCN3CCN(c4ccc(Cl)cc4)CC3)cc12` gave a Ki of 1.3 µM.
Take `O=c1cc(-c2ccc(F)cc2)oc2ccc(OCCCCCCN3CCC(O)CC3)cc12`: the Ki is 3.8 µM.
Consider `O=c1cc(-c2ccccc2)oc2cccc(OCCCN3CCC(O)CC3)c12`, for which the Ki was 8.4 µM.
On the same count and under the same terms, then `CCOC(=O)C1CCN(CCCCCCOc2ccc3oc(-c4ccccc4)cc(=O)c3c2)CC1`, with 2.8 µM; and `CN(CCCCCCOc1ccc2oc(-c3ccccc3)cc(=O)c2c1)Cc1ccccc1`, with 1.8 µM.
`Cc1c(-c2ccccc2)oc2ccc(OCCCCCCN3CCC(O)CC3)cc2c1=O` displayed a Ki of 2.7 µM.
The molecule `CCOC(=O)C1CCCN(CCCCCCOc2ccc3oc(-c4ccccc4)cc(=O)c3c2)C1` (stereo not given) registered a Ki of 0.7 µM.
Take `CN(CCO)CCCCCCOc1ccc2oc(-c3ccccc3)cc(=O)c2c1`: the Ki came out at 4.5 µM.
For `CN(C)CCCOc1ccc2oc(-c3ccccc3)cc(=O)c2c1`, the Ki came out at 3.6 µM.
`O=c1cc(-c2ccccc2)oc2ccc(OCCCCCCN3CC=C(c4ccc(Cl)cc4)CC3)cc12` came in with a Ki of 1.3 µM.
On to `O=C1NCN(c2ccccc2)C12CCN(CCCCCCOc1ccc3oc(-c4ccccc4)cc(=O)c3c1)CC2`, for which the affinity, expressed as Ki, was 0.18 µM.
`O=c1cc(-c2ccc(Cl)cc2)oc2ccc(OCCCCCCN3CCC(O)CC3)cc12` came in with a Ki of 11 µM.
The same measure, in the same setting: as for `O=c1cc(-c2cccnc2)oc2ccc(OCCCCCCN3CCC(O)CC3)cc12`, the figure is 3.8 µM.
`COc1cccc(-c2cc(=O)c3cc(OCCCCCCN4CCC(O)CC4)ccc3o2)c1` gave a Ki of 9.5 µM.
As for `O=c1cc(-c2ccccc2)oc2cccc(OCCCCN3CCC(O)CC3)c12`, the Ki is 9.5 µM.
Molecule `O=c1cc(C2CCC2)oc2ccc(OCCCCCCN3CCC(O)CC3)cc12` had a Ki of 14 µM.
Still for that read-out and setting: as for `O=c1cc(-c2ccccc2)oc2cccc(OCCCCCN3CCC(O)CC3)c12`, the figure is 5.1 µM; as for `O=c1cc(-c2ccccc2)oc2ccc(OCCCCCCN3CCCCCC3)cc12`, 2.3 µM.
As to `O=c1cc(-c2ccccc2)oc2cccc(OCCCCCCN3CCC(O)CC3)c12`, the Ki is 6.1 µM.
On to `Cc1c(-c2ccccc2)oc2ccc(OCCC/C=C/CN3CCC(O)CC3)cc2c1=O`, for which the Ki was found to be 2.7 µM.

The target of the next test is T1, D(2) dopamine receptor. The test is described as follows: Affinity towards dopamine D2 site was determined by competition studies using [3H]sulpiride in rat striatum. Format: tissue-based. The procedure, abridged: as §1
For `O=c1cc(-c2ccccc2)oc2ccc(OCCCCCCN3CCCCC3)cc12`, the affinity corresponds to a Ki of 4.5 µM.

The target in the next test is T1, D(2) dopamine receptor. The test is described as follows: Affinity towards dopamine receptor D2 was determined by competition studies using [3H]sulpiride in rat striatum. It counts as tissue-based. Put shortly:
as §1
With `CN(C)CCCCCCCCOc1ccc2oc(-c3ccccc3)cc(=O)c2c1`, the affinity corresponds to a Ki of 2.8 µM.
The same measure, in the same setting: then `CN(C)CCCCOc1ccc2oc(-c3ccccc3)cc(=O)c2c1`, with 4.2 µM; and `O=c1cc(C2CCCCC2)oc2ccc(OCCCCCCN3CCOCC3)cc12`, with 14 µM; and `O=c1cc(C2CCCC2)oc2ccc(OCCCCCCN3CCCCC3)cc12`, with 3.2 µM.
Regarding `O=c1cc(-c2ccccc2)oc2cc(OCCCCN3CCC(O)CC3)ccc12`, the Ki turned out to be 1 µM.
The same measure, in the same setting: then `CC1CCN(CCCCCCOc2ccc3oc(-c4ccccc4)cc(=O)c3c2)CC1`, with 0.57 µM; and `O=c1cc(-c2ccncc2)oc2ccc(OCCCCCCN3CCCCC3)cc12`, with 1.8 µM.
Same read-out and setting: then `O=c1cc(-c2ccccc2)oc2c(OCCCCCCN3CCC(O)CC3)cccc12`, with 0.94 µM.
As for `O=c1cc(-c2ccccc2)oc2cc(OCCCCCCCCN3CCC(O)CC3)ccc12`, affinity was put at a Ki of 2.8 µM.
Consider `CN(C)CCCCCCCCCOc1ccc2oc(-c3ccccc3)cc(=O)c2c1`, for which the affinity corresponds to a Ki of 2.2 µM.
The molecule `O=c1cc(-c2cccs2)oc2ccc(OCCCCCCN3CCCCC3)cc12` came in with a Ki of 1.4 µM.
For `CN(C)CCCCCCCCCCOc1ccc2oc(-c3ccccc3)cc(=O)c2c1`, the affinity corresponds to a Ki of 2.7 µM.
On to `CN(C)CCOc1ccc2c(=O)cc(-c3ccccc3)oc2c1`, for which the Ki was 13 µM.
In the case of `O=c1cc(-c2ccccc2Cl)oc2ccc(OCCCCCCN3CCCCC3)cc12`, the Ki was determined as 2.2 µM.
As to `CN(C)CCCCCCCOc1ccc2oc(-c3ccccc3)cc(=O)c2c1`, the Ki is 12 µM.
In turn, `O=c1cc(C2CCC2)oc2ccc(OCCCCCCN3CCCCC3)cc12` had a Ki of 5.5 µM.
For `COc1c(-c2ccccc2)oc2ccc(OCCCCCCN3CCC(O)CC3)cc2c1=O`, the affinity corresponds to a Ki of 2.6 µM.
`O=c1cc(-c2ccccc2)oc2ccc(OCCCCN3CCC(O)CC3)cc12` displayed a Ki of 6.8 µM.
`O=c1cc(-c2ccccc2)oc2ccc(OCCCCCN3CCC(O)CC3)cc12`: the Ki was 5.1 µM.
The molecule `O=c1cc(-c2ccccc2)oc2ccc(OCCCN3CCC(O)CC3)cc12` displayed a Ki of 3.4 µM.
The molecule `O=c1cc(-c2ccccc2)oc2cccc(OCCCCCCCN3CCC(O)CC3)c12` gave a Ki of 2.4 µM.
Same read-out and setting: then `CN(C)CCCCCOc1ccc2oc(-c3ccccc3)cc(=O)c2c1`, with 8.2 µM; and `O=c1cc(-c2ccccc2)oc2cc(OCCCCCCCN3CCC(O)CC3)ccc12`, with 4 µM.
Take `O=c1cc(-c2cccnc2)oc2ccc(OCCCCCCN3CCCCC3)cc12`: the Ki was 2.3 µM.
Turning to `O=c1cc(-c2ccccc2)oc2ccc(OCCCCCCN3CCC(O)CC3)cc12`, the Ki worked out at 3.7 µM.
`CC(C)Cc1cc(=O)c2cc(OCCCCCN3CCC(O)CC3)ccc2o1` registered a Ki of 13 µM.
The same measure, in the same setting: then `O=c1cc(-c2ccccc2)oc2ccc(OCCCCCCN3CCNCC3c3ncccn3)cc12` (stereo not given), with 1.3 µM; and `O=c1cc(-c2ccccc2)oc2ccc(OCCCCCCCCN3CCC(O)CC3)cc12`, with 8.9 µM.
On the same count and under the same terms, then `O=c1cc(-c2ccccc2)oc2ccc(OCCCCCCCN3CCC(O)CC3)cc12`, with 6.5 µM; and `O=c1cc(-c2ccccc2)oc2ccc(OCCCCCCN3CCC(CCO)CC3)cc12`, with 2.7 µM.
Turning to `O=c1cc(-c2ccccc2)oc2cc(OCCCCCCN3CCC(O)CC3)ccc12`, the affinity corresponds to a Ki of 6 µM.
Regarding `O=c1cc(-c2ccccc2)oc2cc(OCCCCCN3CCC(O)CC3)ccc12`, the Ki is 5.9 µM.
Regarding `Cc1c(C2CCCCC2)oc2ccc(OCCCCCCN3CCC(O)CC3)cc2c1=O`, the affinity, expressed as Ki, was 4.7 µM.
On to `O=c1cc(-c2ccccc2)oc2ccc(OCCCCCCN3CCCC(O)C3)cc12` (stereo not given), for which the Ki was 5.5 µM.
`O=c1cc(-c2ccccc2)oc2ccc(OCCCCCCN3CCCC3)cc12` came in with a Ki of 2.3 µM.
`O=c1cc(C2CCCCC2)oc2ccc(OCCCCCCN3CCCCC3)cc12` displayed a Ki of 7.7 µM.
Regarding `CN(C)CCOc1ccc2oc(-c3ccccc3)cc(=O)c2c1`, the Ki was 4.5 µM.
